The values below come from ChEMBL document CHEMBL1641468, “Synthesis of modified siRNA bearing C-5 polyamine-substituted pyrimidine nucleoside in their 3'-overhang regions and its RNAi activity” (Bioorg Med Chem Lett, 2011).

Calls of active or inactive are those of the source. The rule behind the calls is not given here.

Assay [1] has as its target T1, Hepatocyte nuclear factor 4-alpha (Homo sapiens) (UniProt P41235).
T1 sequence (whole entry): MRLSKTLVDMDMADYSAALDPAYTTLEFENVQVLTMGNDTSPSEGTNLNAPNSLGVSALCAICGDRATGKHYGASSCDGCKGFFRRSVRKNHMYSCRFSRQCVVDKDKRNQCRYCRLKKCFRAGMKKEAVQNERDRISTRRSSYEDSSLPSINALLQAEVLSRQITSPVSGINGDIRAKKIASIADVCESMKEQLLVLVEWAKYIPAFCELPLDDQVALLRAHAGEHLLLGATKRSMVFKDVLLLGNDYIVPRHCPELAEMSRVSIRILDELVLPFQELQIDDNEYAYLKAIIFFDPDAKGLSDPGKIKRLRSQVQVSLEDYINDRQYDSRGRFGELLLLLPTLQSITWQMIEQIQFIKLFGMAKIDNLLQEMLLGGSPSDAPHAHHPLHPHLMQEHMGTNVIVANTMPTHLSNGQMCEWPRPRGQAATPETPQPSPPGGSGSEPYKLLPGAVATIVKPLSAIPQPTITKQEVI
The assay can be described thus: Inhibition of HNF4alpha mRNA expression in human HepG2 cells after 24 hrs by RT-PCR analysis. As to conditions: in the assay text read “after 48 hrs” for “after 24 hrs”. The assay is classed as cell-based. An outline of the steps: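 HepG2 cells were grown in DMEM with 5% FBS at 37 °C and transfected with siRNA using a transfection reagent. After 24 h at 37 °C, the medium was changed to DMEM with 10% FBS and cells were incubated a further 24 h. Total RNA was reverse-transcribed for real-time PCR (40 cycles). HNF4α mRNA was normalized to GAPDH by ΔΔCt and expressed relative to nonsense control siRNA, using the mean Ct of duplicate PCRs from independent cells.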

The target in assay [2] is T1, Hepatocyte nuclear factor 4-alpha (Homo sapiens). The assay can be described thus: Inhibition of HNF4alpha mRNA expression in human HepG2 cells after 24 hrs by real-time RT-PCR. (In qPCR the cycle at which signal appears reflects the starting amount.)

For the compound `Cc1cn([C@H]2C[C@H](OP(=O)(O)OC[C@H]3O[C@@H](n4cc(C)c(=O)[nH]c4=O)C[C@@H]3O)[C@@H](COP(=O)(O)O[C@H]3[C@@H](O)[C@H](n4ccc(N)nc4=O)O[C@@H]3COP(=O)(O)O[C@H]3[C@@H](O)[C@H](n4ccc(N)nc4=O)O[C@@H]3COP(=O)(O)O[C@@H]3[C@H](O)[C@@H](COP(=O)(O)O[C@H]4[C@@H](O)[C@H](n5ccc(=O)[nH]c5=O)O[C@@H]4COP(=O)(O)O[C@H]4[C@@H](O)[C@H](n5ccc(N)nc5=O)O[C@@H]4COP(=O)(O)O[C@H]4[C@@H](O)[C@H](n5cnc6c(N)ncnc65)O[C@@H]4COP(=O)(O)O[C@H]4[C@@H](O)[C@H](n5ccc(N)nc5=O)O[C@@H]4COP(=O)(O)O[C@@H]4[C@H](O)[C@@H](COP(=O)(O)O[C@H]5[C@@H](O)[C@H](n6ccc(N)nc6=O)O[C@@H]5COP(=O)(O)O[C@H]5[C@@H](O)[C@H](n6cnc7c(N)ncnc76)O[C@@H]5COP(=O)(O)O[C@H]5[C@@H](O)[C@H](n6ccc(N)nc6=O)O[C@@H]5COP(=O)(O)O[C@H]5[C@@H](O)[C@H](n6ccc(N)nc6=O)O[C@@H]5COP(=O)(O)O[C@H]5[C@@H](O)[C@H](n6cnc7c(N)ncnc76)O[C@@H]5COP(=O)(O)O[C@H]5[C@@H](O)[C@H](n6ccc(N)nc6=O)O[C@@H]5COP(=O)(O)O[C@H]5[C@@H](O)[C@H](n6ccc(N)nc6=O)O[C@@H]5COP(=O)(O)O[C@H]5[C@@H](O)[C@H](n6ccc(=O)[nH]c6=O)O[C@@H]5COP(=O)(O)O[C@@H]5[C@H](O)[C@@H](COP(=O)(O)O[C@H]6[C@@H](O)[C@H](n7ccc(=O)[nH]c7=O)O[C@@H]6COP(=O)(O)O[C@H]6[C@@H](O)[C@H](n7ccc(=O)[nH]c7=O)O[C@@H]6COP(=O)(O)O)O[C@H]5n5cnc6c(=O)[nH]c(N)nc65)O[C@H]4n4cnc5c(=O)[nH]c(N)nc54)O[C@H]3n3cnc4c(=O)[nH]c(N)nc43)O2)c(=O)[nH]c1=O`, the outcome in assay [1] and in assay [2] was Active.
For the compound `Cc1cn([C@H]2C[C@H](OP(=O)(O)OC[C@H]3O[C@@H](n4cc(CC(=O)NCCN(CCN)CCN)c(=O)[nH]c4=O)C[C@@H]3O)[C@@H](COP(=O)(O)O[C@H]3[C@@H](O)[C@H](n4ccc(N)nc4=O)O[C@@H]3COP(=O)(O)O[C@H]3[C@@H](O)[C@H](n4ccc(N)nc4=O)O[C@@H]3COP(=O)(O)O[C@@H]3[C@H](O)[C@@H](COP(=O)(O)O[C@H]4[C@@H](O)[C@H](n5ccc(=O)[nH]c5=O)O[C@@H]4COP(=O)(O)O[C@H]4[C@@H](O)[C@H](n5ccc(N)nc5=O)O[C@@H]4COP(=O)(O)O[C@H]4[C@@H](O)[C@H](n5cnc6c(N)ncnc65)O[C@@H]4COP(=O)(O)O[C@H]4[C@@H](O)[C@H](n5ccc(N)nc5=O)O[C@@H]4COP(=O)(O)O[C@@H]4[C@H](O)[C@@H](COP(=O)(O)O[C@H]5[C@@H](O)[C@H](n6ccc(N)nc6=O)O[C@@H]5COP(=O)(O)O[C@H]5[C@@H](O)[C@H](n6cnc7c(N)ncnc76)O[C@@H]5COP(=O)(O)O[C@H]5[C@@H](O)[C@H](n6ccc(N)nc6=O)O[C@@H]5COP(=O)(O)O[C@H]5[C@@H](O)[C@H](n6ccc(N)nc6=O)O[C@@H]5COP(=O)(O)O[C@H]5[C@@H](O)[C@H](n6cnc7c(N)ncnc76)O[C@@H]5COP(=O)(O)O[C@H]5[C@@H](O)[C@H](n6ccc(N)nc6=O)O[C@@H]5COP(=O)(O)O[C@H]5[C@@H](O)[C@H](n6ccc(N)nc6=O)O[C@@H]5COP(=O)(O)O[C@H]5[C@@H](O)[C@H](n6ccc(=O)[nH]c6=O)O[C@@H]5COP(=O)(O)O[C@@H]5[C@H](O)[C@@H](COP(=O)(O)O[C@H]6[C@@H](O)[C@H](n7ccc(=O)[nH]c7=O)O[C@@H]6COP(=O)(O)O[C@H]6[C@@H](O)[C@H](n7ccc(=O)[nH]c7=O)O[C@@H]6COP(=O)(O)O)O[C@H]5n5cnc6c(=O)[nH]c(N)nc65)O[C@H]4n4cnc5c(=O)[nH]c(N)nc54)O[C@H]3n3cnc4c(=O)[nH]c(N)nc43)O2)c(=O)[nH]c1=O`, the result in assay [1] and in assay [2] was Active.
On to `NCCN(CCN)CCNC(=O)Cc1cn([C@H]2C[C@H](OP(=O)(O)OC[C@H]3O[C@@H](n4cc(CC(=O)NCCN(CCN)CCN)c(=O)[nH]c4=O)C[C@@H]3O)[C@@H](COP(=O)(O)O[C@H]3[C@@H](O)[C@H](n4ccc(N)nc4=O)O[C@@H]3COP(=O)(O)O[C@H]3[C@@H](O)[C@H](n4ccc(N)nc4=O)O[C@@H]3COP(=O)(O)O[C@@H]3[C@H](O)[C@@H](COP(=O)(O)O[C@H]4[C@@H](O)[C@H](n5ccc(=O)[nH]c5=O)O[C@@H]4COP(=O)(O)O[C@H]4[C@@H](O)[C@H](n5ccc(N)nc5=O)O[C@@H]4COP(=O)(O)O[C@H]4[C@@H](O)[C@H](n5cnc6c(N)ncnc65)O[C@@H]4COP(=O)(O)O[C@H]4[C@@H](O)[C@H](n5ccc(N)nc5=O)O[C@@H]4COP(=O)(O)O[C@@H]4[C@H](O)[C@@H](COP(=O)(O)O[C@H]5[C@@H](O)[C@H](n6ccc(N)nc6=O)O[C@@H]5COP(=O)(O)O[C@H]5[C@@H](O)[C@H](n6cnc7c(N)ncnc76)O[C@@H]5COP(=O)(O)O[C@H]5[C@@H](O)[C@H](n6ccc(N)nc6=O)O[C@@H]5COP(=O)(O)O[C@H]5[C@@H](O)[C@H](n6ccc(N)nc6=O)O[C@@H]5COP(=O)(O)O[C@H]5[C@@H](O)[C@H](n6cnc7c(N)ncnc76)O[C@@H]5COP(=O)(O)O[C@H]5[C@@H](O)[C@H](n6ccc(N)nc6=O)O[C@@H]5COP(=O)(O)O[C@H]5[C@@H](O)[C@H](n6ccc(N)nc6=O)O[C@@H]5COP(=O)(O)O[C@H]5[C@@H](O)[C@H](n6ccc(=O)[nH]c6=O)O[C@@H]5COP(=O)(O)O[C@@H]5[C@H](O)[C@@H](COP(=O)(O)O[C@H]6[C@@H](O)[C@H](n7ccc(=O)[nH]c7=O)O[C@@H]6COP(=O)(O)O[C@H]6[C@@H](O)[C@H](n7ccc(=O)[nH]c7=O)O[C@@H]6COP(=O)(O)O)O[C@H]5n5cnc6c(=O)[nH]c(N)nc65)O[C@H]4n4cnc5c(=O)[nH]c(N)nc54)O[C@H]3n3cnc4c(=O)[nH]c(N)nc43)O2)c(=O)[nH]c1=O`, for which the outcome in assay [1] and in assay [2] was Active.
Take `Cc1cn([C@H]2C[C@H](OP(=O)(O)OC[C@H]3O[C@@H](n4cc(C)c(=O)[nH]c4=O)C[C@@H]3O)[C@@H](COP(=O)(O)O[C@@H]3[C@H](O)[C@@H](COP(=O)(O)O[C@H]4[C@@H](O)[C@H](n5cnc6c(N)ncnc65)O[C@@H]4COP(=O)(O)O[C@H]4[C@@H](O)[C@H](n5ccc(N)nc5=O)O[C@@H]4COP(=O)(O)O[C@H]4[C@@H](O)[C@H](n5cnc6c(N)ncnc65)O[C@@H]4COP(=O)(O)O[C@@H]4[C@H](O)[C@@H](COP(=O)(O)O[C@@H]5[C@H](O)[C@@H](COP(=O)(O)O[C@H]6[C@@H](O)[C@H](n7ccc(=O)[nH]c7=O)O[C@@H]6COP(=O)(O)O[C@@H]6[C@H](O)[C@@H](COP(=O)(O)O[C@@H]7[C@H](O)[C@@H](COP(=O)(O)O[C@H]8[C@@H](O)[C@H](n9ccc(=O)[nH]c9=O)O[C@@H]8COP(=O)(O)O[C@@H]8[C@H](O)[C@@H](COP(=O)(O)O[C@H]9[C@@H](O)[C@H](n%10ccc(N)nc%10=O)O[C@@H]9COP(=O)(O)O[C@@H]9[C@H](O)[C@@H](COP(=O)(O)O[C@H]%10[C@@H](O)[C@H](n%11ccc(=O)[nH]c%11=O)O[C@@H]%10COP(=O)(O)O[C@@H]%10[C@H](O)[C@@H](COP(=O)(O)O[C@H]%11[C@@H](O)[C@H](n%12cnc%13c(N)ncnc%13%12)O[C@@H]%11COP(=O)(O)O[C@H]%11[C@@H](O)[C@H](n%12ccc(N)nc%12=O)O[C@@H]%11COP(=O)(O)O[C@@H]%11[C@H](O)[C@@H](COP(=O)(O)O[C@H]%12[C@@H](O)[C@H](n%13cnc%14c(=O)[nH]c(N)nc%14%13)O[C@@H]%12COP(=O)(O)O)O[C@H]%11n%11cnc%12c(=O)[nH]c(N)nc%12%11)O[C@H]%10n%10cnc%11c(=O)[nH]c(N)nc%11%10)O[C@H]9n9cnc%10c(=O)[nH]c(N)nc%109)O[C@H]8n8cnc9c(=O)[nH]c(N)nc98)O[C@H]7n7cnc8c(=O)[nH]c(N)nc87)O[C@H]6n6cnc7c(=O)[nH]c(N)nc76)O[C@H]5n5cnc6c(=O)[nH]c(N)nc65)O[C@H]4n4cnc5c(=O)[nH]c(N)nc54)O[C@H]3n3cnc4c(N)ncnc43)O2)c(=O)[nH]c1=O`: the outcome in assay [1] and in assay [2] was Active.
